Experimental data as given in the RNAGym collection of RNA variant scans (doi:10.1002/anie.201605470).

B1: Osa-1-4 twister ribozyme (parent)
chain: CCGCCUAACACUGCCAAUGCCGGUCCCAAGCCCGGAUAAAAGUGGAGGGGGCGG

Variants of: B1
Assay: self-cleavage, relative activity (ratio to wild type); higher = more cleavage; co-transcriptional
Summary of the method: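 The 48 positions downstream of the cleavage site in a DNA template for a 54-nucleotide Oryza sativa twister ribozyme carried 97 % wild-type base and 1 % of each other base. After in vitro transcription (2 h, 37 °C) with co-transcriptional self-cleavage, the RNA was reverse-transcribed with a template-switching oligonucleotide, PCR-amplified and deep-sequenced. Relative activity is the fraction cleaved, judged by reads with or without upstream sequence and normalised to wild type.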

Variant	self-cleavage
A40G U24A	0.07
A40G U24C	0.08
A40G U24G	0.02
A40G U12A	0.75
A40G U12G	0.28
A40G U12C	0.79
A40U C9A	0.09
A40U C9U	0.2
A40U C9G	0.17
A40U G13A	0.06
A40U G13C	0.02
A40U G13U	0.01
A40G G48C	0.08
A40G G48A	0.08
A40G G48U	0.06
A40G G19A	0.18
A40G G19C	0.07
A40G G19U	0.11
A41C U18C	0.8
A41C U18A	0.92
A41C U18G	0.85
A40U G48A	0.06
A40U G48C	0.05
A40U G48U	0.04

Variant	self-cleavage
A41C A8U	0.16
A41C A8G	0.24
A41C A8C	0.09
A40U G34U	0.18
A40U G34A	0.23
A40U G34C	0.15
A41C C25A	0.08
A41C C25U	0.8
A41C C25G	0.08
A40U C25U	0.13
A40U C25A	0.06
A40U C25G	0.05
A41C G47A	0.17
A41C G47C	0.09
A41C G47U	0.2
A40U C26G	0.08
A40U C26U	0.14
A40U C26A	0.05
A40U U18C	0.71
A40U U18A	0.77
A40U U18G	0.64
A40U G44U	0.26
A40U G44A	0.25
A40U G44C	0.43

Variant	self-cleavage
A40U G19C	0.04
A40U G19U	0.08
A40U G19A	0.17
A41C G34U	0.73
A41C G34A	0.76
A41C G34C	0.32
A40G G44C	0.64
A40G G44A	0.21
A40G G44U	0.38
A41C G35U	0.76
A41C G35C	0.63
A41C G35A	0.81
A40U C33U	0.15
A40U C33G	0.06
A40U C33A	0.07
A41C C33A	0.13
A41C C33G	0.09
A41C C33U	0.7
A41C G19A	0.74
A41C G19U	0.15
A41C G19C	0.14
A41G	0.84
A41C	0.99
A40U C21G	0.05

Variant	self-cleavage
A40U C21A	0.15
A40U C21U	0.59
A41C A46G	0.06
A41C A46C	0.05
A41C A46U	0.08
A40G G22C	0.06
A40G G22A	0.46
A40G G22U	0.16
A41C G30C	0.05
A41C G30U	0.04
A41C G30A	0.05
A40G G45C	0.07
A40G G45U	0.07
A40G G45A	0.09
A40U G30U	0.03
A40U G30A	0.03
A40U G30C	0.04
A41C C20A	0.92
A41C C20G	0.13
A41C C20U	0.95
A41C U12G	0.8
A41C U12A	0.97
A41C U12C	0.55
A41G C15U	0.22

Variant	self-cleavage
A41G C15A	0.18
A41G C15G	0.28
A41G A8C	0.09
A41G A8U	0.1
A41G A8G	0.19
A41C C9A	0.39
A41C C9U	0.79
A41C C9G	0.41
A40U G23C	0.04
A40U G23U	0.05
A40U G23A	0.11
A41C U43A	0.45
A41C U43C	0.22
A41C U43G	0.12
A41G C9G	0.22
A41G C9U	0.11
A41G C9A	0.08
A40U G42U	0.06
A40U G42C	0.11
A40U G42A	0.1
A40U C52G	0.46
A40U C52A	0.4
A40U C52U	0.74
A40G G34C	0.2

Variant	self-cleavage
A40G G34A	0.44
A40G G34U	0.22
A40U G53U	0.11
A40U G53A	0.19
A40U G53C	0.06
A40U G54A	0.25
A40U G54C	0.19
A40U G54U	0.47
A40U C11U	0.33
A40U C11A	0.1
A40U C11G	0.06
A41G C11U	0.34
A41G C11G	0.18
A41G C11A	0.12
A41C C32U	0.09
A41C C32A	0.08
A41C C32G	0.11
A41C C15U	0.36
A41C C15G	0.14
A41C C15A	0.27
A40G C33G	0.06
A40G C33A	0.08
A40G C33U	0.15
A40U A46G	0.05

Variant	self-cleavage
A40U A46C	0.05
A40U A46U	0.07
A40G G53A	0.2
A40G G53C	0.08
A40G G53U	0.12
A40U U43G	0.1
A40U U43A	0.18
A40U U43C	0.13
A41G C14G	0.14
A41G C14U	0.24
A41G C14A	0.07
A40U G50A	0.43
A40U G50U	0.34
A40U G50C	0.18
A41C G44C	0.97
A41C G44U	0.9
A41C G44A	0.81
A40U C20G	0.07
A40U C20U	0.81
A40U C20A	0.64
A40U U37C	0.77
A40U U37G	0.94
A40U U37A	0.87
A40G G50A	0.43

Variant	self-cleavage
A40G G50C	0.29
A40G G50U	0.54
A40U C15G	0.11
A40U C15U	0.1
A40U C15A	0.11
A41C C21G	0.08
A41C C21A	0.45
A41C C21U	1.04
A41C G48U	0.07
A41C G48A	0.08
A41C G48C	0.1
A40G U37G	1.02
A40G U37C	0.9
A40G U37A	0.91
A40U	0.85
A41C C52G	1.04
A41C C52A	0.94
A41C C52U	1.03
A41C G23A	0.29
A41C G23C	0.06
A41C G23U	0.06
A41C C11A	0.71
A41C C11G	0.24
A41C C11U	0.81

Variant	self-cleavage
A41G A46C	0.06
A41G A46G	0.07
A41G A46U	0.08
A40G C52G	0.65
A40G C52A	0.52
A40G C52U	0.94
A40U A7U	0.08
A40U A7G	0.13
A40U A7C	0.04
A40G G30U	0.05
A40G G30A	0.03
A40G G30C	0.04
A41G A7U	0.08
A41G A7G	0.14
A41G A7C	0.05
A41C G51C	0.07
A41C G51A	0.28
A41C G51U	0.16
A41C G42U	0.11
A41C G42A	0.19
A41C G42C	0.12
A41C G49C	0.08
A41C G49A	0.11
A41C G49U	0.12

Variant	self-cleavage
A40U A41U	0.83
A40U A41C	0.87
A40U A41G	0.1
A41C G22U	0.49
A41C G22C	0.05
A41C G22A	0.8
A40U G45A	0.07
A40U G45C	0.06
A40U G45U	0.07
A40G G49U	0.09
A40G G49A	0.09
A40G G49C	0.07
A40U G47A	0.09
A40U G47C	0.06
A40U G47U	0.09
A41C G13U	0.04
A41C G13A	0.08
A41C G13C	0.02
A40U A8G	0.15
A40U A8U	0.07
A40U A8C	0.05
A40U G22A	0.32
A40U G22C	0.06
A40U G22U	0.21

Variant	self-cleavage
A40U C32A	0.07
A40U C32G	0.07
A40U C32U	0.08
A40U C31G	0.07
A40U C31U	0.2
A40U C31A	0.02
A40G C32U	0.09
A41C C14U	0.22
A41C C14A	0.07
A41C C14G	0.15
A40G G35U	0.69
A40G G35A	0.71
A40G G35C	0.12
A41C C27A	0.13
A41C C27U	0.12
A41C C27G	0.06
A41C U24A	0.13
A41C U24C	0.1
A41C U24G	0.03
A40G U43C	0.14
A40G U43A	0.21
A40G U43G	0.19
A40G G54A	0.3
A40G G54C	0.26

Variant	self-cleavage
A40G G54U	0.46
A40G G23C	0.06
A40G G23U	0.05
A40G G23A	0.12
A40U G51U	0.1
A40U G51C	0.06
A40U G51A	0.18
A41C G45A	0.13
A41C G45C	0.06
A41C G45U	0.11
A40U G35C	0.09
A40U G35A	0.58
A40U G35U	0.41
A40U U12G	0.36
A40U U12A	1
A40U U12C	0.19
A41C A7U	0.09
A41C A7C	0.05
A41C A7G	0.18
A40U G49A	0.07
A40U G49U	0.08
A40U G49C	0.05
A41G C20U	0.85
A41G C20G	0.12

Variant	self-cleavage
A41G C20A	0.85
A40U C27A	0.09
A40U C27U	0.1
A40U C27G	0.06
A40G G51A	0.25
A40G G51U	0.12
A40G G51C	0.07
A41C C26U	0.8
A41C C26G	0.09
A41C C26A	0.06
A41C G50C	0.93
A41C G50U	1
A41C G50A	0.37
A40U C14A	0.15
A40U C14G	0.13
A40U C14U	0.11
A40G G42C	0.13
A40G G42A	0.14
A40G G42U	0.07
A40U U24C	0.09
A40U U24G	0.03
A40U U24A	0.06
A40G G13C	0.03
A40G G13U	0.02

Variant	self-cleavage
A40G G13A	0.06
A41C G53A	0.73
A41C G53U	0.28
A41C G53C	0.08
A40G U18C	0.72
A40G U18A	0.88
A40G U18G	0.76
A41C G54U	0.89
A41C G54A	0.92
A41C G54C	0.85
A40G G47C	0.06
A40G G47A	0.11
A40G G47U	0.1
A41G C21A	0.22
A41G C21G	0.13
A41G C21U	0.75
A41C U37G	1.02
A41C U37A	0.92
A41C U37C	1
A41C C31G	0.09
A41C C31A	0.04
A41C C31U	0.8
